Reference: ChEMBL document CHEMBL1667800, “Synthesis, DNA/RNA affinity and antitumour activity of new aromatic diamidines linked by 3,4-ethylenedioxythiophene” (Eur J Med Chem, 2011)

Columns and labels:
[1] = test system: Caco-2; assay: Cytotoxicity against human Caco2 cells after 72 hrs by MTT assay; assay type: functional; conditions: Caco-2, 72 h
Outline: (§1)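 Cells were seeded at 2 × 10^4 cells/mL and attached overnight at 37 °C, 5% CO2. They were then exposed for 72 h to compounds from aqueous stocks (working solutions 10^-3–10^-6 mol dm^-3). MTT was added for 4 h at 37 °C, formazan dissolved in DMSO, and absorbance read at 570 nm. GI50 is the mean ± SD of three independent experiments run in triplicate.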

[2] = test system: MCF7; assay: Cytotoxicity against human MCF7 cells after 72 hrs by MTT assay; assay type: functional; conditions: MCF7, 72 h; outline: as §1
[3] = test system: NCI-H358; assay: Cytotoxicity against human NCI-H358 cells after 72 hrs by MTT assay; assay type: functional; conditions: NCI-H358, 72 h; outline: as §1
[4] = test system: HeLa; assay: Cytotoxicity against human HeLa cells after 72 hrs by MTT assay; assay type: functional; outline: as §1
[5] = test system: HeLa; assay: Induction of cell cycle arrest in human HeLa assessed as accumulation at G2/M-phase at 5x10'-5 M after 24 hrs by FACS analysis (RVb = […]); assay type: functional
[6] = Cytotoxicity against MDCK cells after 72 hrs by MTT assay; assay type: cell-based, Canis lupus familiaris; conditions: dog; outline: as §1
[7] = test system: HeLa; assay: Induction of cell cycle arrest in human HeLa assessed as accumulation at G2/M-phase at 5x10'-5 M after 72 hrs by FACS analysis (RVb = […]); assay type: functional
[8] = test system: HeLa; assay: Induction of cell cycle arrest in human HeLa assessed as accumulation at S-phase at 5x10'-5 M after 72 hrs by FACS analysis (RVb = 62.2+/-4.4%); assay type: functional
[9] = test system: HeLa; assay: Induction of cell cycle arrest in human HeLa assessed as accumulation at G0/G1-phase at 5x10'-5 M after 72 hrs by FACS analysis (RVb = 62.2+/-4.4%); assay type: functional
[10] = test system: HeLa; assay: Induction of cell cycle arrest in human HeLa assessed as accumulation at G0/G1-phase at 5x10'-5 M after 24 hrs by FACS analysis (RVb = 62.2+/-4.4%); assay type: functional
[11] = test system: HeLa; assay: Induction of cell cycle arrest in human HeLa assessed as accumulation at G0/G1-phase at 5x10'-5 M after 48 hrs by FACS analysis (RVb = 62.2+/-4.4%); assay type: functional
[12] = test system: HeLa; assay: Induction of cell cycle arrest in human HeLa assessed as accumulation at S-phase at 5x10'-5 M after 24 hrs by FACS analysis (RVb = 62.2+/-4.4%); assay type: functional
[13] = test system: HeLa; assay: Induction of cell cycle arrest in human HeLa assessed as accumulation at S-phase at 5x10'-5 M after 48 hrs by FACS analysis (RVb = 62.2+/-4.4%); assay type: functional
[14] = test system: HEp-2; assay: Cytotoxicity against human Hep2 cells after 72 hrs by MTT assay; assay type: functional; conditions: HEp-2, 72 h; outline: as §1
[15] = test system: MIA PaCa-2; assay: Cytotoxicity against human MIAPaCa2 cells after 72 hrs by MTT assay; assay type: functional; conditions: MIA PaCa-2, 72 h; outline: as §1
[16] = test system: AGS; assay: Cytotoxicity against human AGS cells after 72 hrs by MTT assay; assay type: functional; outline: as §1
[17] = test system: HeLa; assay: Induction of cell cycle arrest in human HeLa assessed as accumulation at G2/M-phase at 5x10'-5 M after 48 hrs by FACS analysis (RVb = […]); assay type: functional

CN1CCN(c2ccc3[nH]c(-c4ccc5[nH]c(-c6ccc(O)cc6)nc5c4)nc3c2)CC1 [HOECHST 33258]
GI50 [1]: 84 µM
GI50 [2]: 5.7 µM
GI50 [3]: 91.7 µM
GI50 [4]: 116 µM
Activity [5]: 7.1%
GI50 at 72 h [6]: 158 µM
Activity [7]: 11.2%
Activity [8]: 43.1%
Activity [9]: 45.7%
Activity [10]: 51.3%
Activity [11]: 49%
Activity [12]: 41.6%
Activity [13]: 42.6%
GI50 [14]: 132 µM
GI50 [15]: 192 µM
GI50 [16]: 112 µM
Activity [17]: 8.4%
